Reference: ChEMBL document CHEMBL5678805, “Intermittent administration of MEK inhibitor GDC-0973 plus PI3K inhibitor GDC-0941 triggers robust apoptosis and tumor growth inhibition” (Cancer Res, 2012)
Active and inactive are the calls of the source. The rule behind the calls is not given here.

How the values were obtained:
A2058 [1] = test: Antitumor activity against human A2058 cells harboring BRAF V600E/PTEN deletion mutant xenografted in mouse assessed as suppression of ERK phosphorylation at 15 mg/kg, po administered every third day for 21 days and measured after 72 hrs post dose in presence of 4-(2-(1H-indazol-4-yl)-6-((4-(methylsulfonyl)piperazin-1-yl)methyl)thieno[3,2-d]pyrimidin-4-yl)morpholine by Western blot analysis; assay type: functional, organism-based; conditions: time 576.0 hrs
A2058 [2] = test: Antitumor activity against human A2058 cells xenografted in mouse assessed as tumor growth inhibition at 20 mg/kg, po administered every third day for 21 days in presence of 4-(2-(1H-indazol-4-yl)-6-((4-(methylsulfonyl)piperazin-1-yl)methyl)thieno[3,2-d]pyrimidin-4-yl)morpholine; assay type: functional; conditions: A2058, 504 h, time 21 day, read-out: TGI
Outline: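 Human tumor xenografts in mice. Drugs given orally, as single agents or combined with the PI3K inhibitor. Schedules were daily (QD) or every third day (Q3D) over 21 days. Tumor volume was measured by caliper as (L×W×W)/2. %TGI = 100×[1 − AUC(treatment/d)/AUC(vehicle/d)] from fitted growth curves, with group means. Tumor lysates were immunoblotted for pS6.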

NCI-H2122 = test: Antitumor activity against human NCI-H2122 cells xenografted in mouse assessed as tumor growth inhibition at 20 mg/kg, po administered once a day for 21 days; assay type: functional; conditions: NCI-H2122, 504 h, time 21 day, read-out: TGI
Outline: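 Mice bearing NCI-H2122 xenografts were given MEK inhibitor, PI3K inhibitor, or both, orally once daily for 21 consecutive days at the doses labeled. Caliper tumor volumes were calculated as (L×W×W)/2. %TGI was derived from the AUC of the fitted growth curve per day relative to vehicle.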

LoVo = test: Antitumor activity against human LoVo cells harboring KRAS G13D/CDKN2A P48L/FBXW7 R505C/MSH2/SMO G16_L17insLL/A324T/NF1 R1276Q/Y1607fs17/APC1114 mutant xenografted in mouse assessed as tumor growth inhibition at 10 mg/kg, po; assay type: functional; conditions: read-out: TGI
Outline: (§1)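 Single-agent dose ranging in human tumor xenograft mice at 2.5, 5 or 10 mg/kg oral. Tumor volume was measured by caliper as (L×W×W)/2. %TGI = 100×[1 − AUC(treatment/d)/AUC(vehicle/d)] from the fitted growth curve per dose group, relative to vehicle.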

[3] = target: Platelet-derived growth factor receptor alpha (Homo sapiens, UniProt P16234); test: Inhibition of PDGFRalpha (unknown origin)
Sequence of Platelet-derived growth factor receptor alpha (P16234 whole entry): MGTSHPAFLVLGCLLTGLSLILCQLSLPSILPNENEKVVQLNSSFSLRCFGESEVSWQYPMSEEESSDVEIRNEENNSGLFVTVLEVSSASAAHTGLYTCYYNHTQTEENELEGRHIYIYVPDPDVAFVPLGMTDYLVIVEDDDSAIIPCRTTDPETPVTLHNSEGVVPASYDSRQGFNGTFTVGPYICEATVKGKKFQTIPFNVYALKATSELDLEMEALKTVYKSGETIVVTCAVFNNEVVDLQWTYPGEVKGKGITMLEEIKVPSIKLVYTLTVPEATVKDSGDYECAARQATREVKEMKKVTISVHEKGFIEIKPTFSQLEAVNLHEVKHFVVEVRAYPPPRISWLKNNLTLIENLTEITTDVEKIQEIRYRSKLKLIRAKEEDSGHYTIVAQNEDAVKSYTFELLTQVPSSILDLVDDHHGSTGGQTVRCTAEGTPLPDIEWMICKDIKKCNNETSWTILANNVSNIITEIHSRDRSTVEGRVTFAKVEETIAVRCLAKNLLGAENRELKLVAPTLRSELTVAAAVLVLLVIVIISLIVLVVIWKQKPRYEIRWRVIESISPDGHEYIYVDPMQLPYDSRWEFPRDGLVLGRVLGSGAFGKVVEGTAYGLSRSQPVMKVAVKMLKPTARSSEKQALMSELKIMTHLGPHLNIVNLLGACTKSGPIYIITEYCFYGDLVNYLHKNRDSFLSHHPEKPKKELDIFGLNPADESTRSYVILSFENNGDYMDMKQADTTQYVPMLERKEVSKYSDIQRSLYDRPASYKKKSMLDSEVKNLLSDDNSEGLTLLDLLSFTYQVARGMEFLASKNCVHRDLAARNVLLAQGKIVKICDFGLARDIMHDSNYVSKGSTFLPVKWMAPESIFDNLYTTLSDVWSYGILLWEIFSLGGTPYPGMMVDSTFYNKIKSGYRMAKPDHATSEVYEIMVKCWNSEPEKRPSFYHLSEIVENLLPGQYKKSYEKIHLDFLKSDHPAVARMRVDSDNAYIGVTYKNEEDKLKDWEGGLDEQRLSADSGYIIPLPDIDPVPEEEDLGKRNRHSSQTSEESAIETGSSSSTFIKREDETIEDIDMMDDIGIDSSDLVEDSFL

[4] = Antitumor activity against human A375.X1 cells xenografted in mouse assessed as reduction in ERK phosphorylation at 10 mg/kg, po administered for 3 days and measured at 2 to 24 hrs by Western blot analysis; assay type: functional; parameters: scale not given: the % may be the effect or the level left; conditions: time 74-96 hrs
Outline: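 A375.X1 xenograft mice were dosed orally at 1, 3, 5 or 10 mg/kg once daily for 3 days. Tumors were collected 2, 8 and 24 h after the last dose, pulverized frozen and resolved by 4–12% SDS-PAGE. p-ERK1/2 and t-ERK1/2 were measured by Western blot and quantified by band intensity, relative to vehicle-treated mice (0 h).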

[5] = target: Tyrosine-protein kinase Fes/Fps (Homo sapiens, UniProt P07332); test: Inhibition of Fes (unknown origin)
[6] = target: Mitogen-activated protein kinase kinase kinase 5 (Homo sapiens, UniProt Q99683); test: Inhibition of ASK1 (unknown origin)
Sequence of Mitogen-activated protein kinase kinase kinase 5 (Q99683 whole entry): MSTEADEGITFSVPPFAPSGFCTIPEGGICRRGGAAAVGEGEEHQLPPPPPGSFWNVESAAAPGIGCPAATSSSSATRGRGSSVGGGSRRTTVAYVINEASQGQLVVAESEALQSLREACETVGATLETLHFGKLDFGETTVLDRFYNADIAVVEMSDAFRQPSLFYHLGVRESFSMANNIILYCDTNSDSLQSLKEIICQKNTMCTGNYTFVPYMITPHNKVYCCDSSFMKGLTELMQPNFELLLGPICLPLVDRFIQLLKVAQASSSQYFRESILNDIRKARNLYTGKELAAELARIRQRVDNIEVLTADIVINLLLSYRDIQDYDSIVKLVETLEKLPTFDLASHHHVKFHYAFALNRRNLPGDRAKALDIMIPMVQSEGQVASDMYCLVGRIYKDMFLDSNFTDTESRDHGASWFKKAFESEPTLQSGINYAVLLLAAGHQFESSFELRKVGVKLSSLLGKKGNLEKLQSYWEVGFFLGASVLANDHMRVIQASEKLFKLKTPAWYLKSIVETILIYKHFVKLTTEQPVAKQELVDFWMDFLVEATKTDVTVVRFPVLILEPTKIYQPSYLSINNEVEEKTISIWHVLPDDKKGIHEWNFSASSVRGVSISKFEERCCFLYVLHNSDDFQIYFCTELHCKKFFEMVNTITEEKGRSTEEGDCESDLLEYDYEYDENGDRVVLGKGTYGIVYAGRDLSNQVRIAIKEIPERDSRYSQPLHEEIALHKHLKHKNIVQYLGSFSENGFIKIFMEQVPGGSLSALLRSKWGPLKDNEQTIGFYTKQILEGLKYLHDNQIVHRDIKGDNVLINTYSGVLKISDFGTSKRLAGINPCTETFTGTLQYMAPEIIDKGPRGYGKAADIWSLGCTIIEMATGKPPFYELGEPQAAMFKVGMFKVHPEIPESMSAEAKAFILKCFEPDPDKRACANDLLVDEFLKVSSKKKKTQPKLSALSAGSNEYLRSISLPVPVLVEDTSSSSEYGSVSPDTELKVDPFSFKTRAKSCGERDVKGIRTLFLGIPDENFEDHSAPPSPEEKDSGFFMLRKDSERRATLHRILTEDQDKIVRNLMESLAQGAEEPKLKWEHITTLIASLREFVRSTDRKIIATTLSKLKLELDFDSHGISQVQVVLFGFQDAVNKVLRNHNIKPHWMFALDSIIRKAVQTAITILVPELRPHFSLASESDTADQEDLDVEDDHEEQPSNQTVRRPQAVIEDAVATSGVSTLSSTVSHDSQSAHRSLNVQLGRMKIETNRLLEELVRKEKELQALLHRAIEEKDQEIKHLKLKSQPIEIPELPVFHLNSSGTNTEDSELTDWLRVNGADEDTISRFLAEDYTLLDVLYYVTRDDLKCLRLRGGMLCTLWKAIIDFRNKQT

[7] = target: Dual specificity mitogen-activated protein kinase kinase 6 (Homo sapiens, UniProt P52564); test: Inhibition of MKK6 (unknown origin)
Sequence of Dual specificity mitogen-activated protein kinase kinase 6 (P52564 whole entry): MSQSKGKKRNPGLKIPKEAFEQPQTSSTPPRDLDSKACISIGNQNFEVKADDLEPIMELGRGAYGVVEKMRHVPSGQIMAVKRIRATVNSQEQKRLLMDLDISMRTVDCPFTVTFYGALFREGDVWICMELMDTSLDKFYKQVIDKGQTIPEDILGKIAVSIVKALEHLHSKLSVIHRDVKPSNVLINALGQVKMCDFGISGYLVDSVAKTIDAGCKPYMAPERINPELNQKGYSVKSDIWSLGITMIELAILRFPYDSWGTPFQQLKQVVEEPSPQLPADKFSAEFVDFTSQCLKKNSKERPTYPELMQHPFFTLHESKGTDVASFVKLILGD

A2058 [8] = test: Antitumor activity against human A2058 cells harboring BRAF V600E/PTEN L112Q/V175/TP53 V274F mutant xenografted in mouse assessed as tumor growth inhibition at 5 mg/kg, po; assay type: functional; conditions: read-out: TGI
Outline: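 Mice carrying human tumor xenografts dosed orally once daily for 21 consecutive days. Tumor volume measured by calipers as (L×W×W)/2. %TGI = 100×[1 − AUC(treatment/day)/AUC(vehicle/day)], using the area under the fitted growth curve relative to vehicle.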

[9] = target: Tyrosine-protein kinase HCK (Homo sapiens, UniProt P08631); test: Inhibition of Hck (unknown origin)
Sequence of Tyrosine-protein kinase HCK (P08631 whole entry): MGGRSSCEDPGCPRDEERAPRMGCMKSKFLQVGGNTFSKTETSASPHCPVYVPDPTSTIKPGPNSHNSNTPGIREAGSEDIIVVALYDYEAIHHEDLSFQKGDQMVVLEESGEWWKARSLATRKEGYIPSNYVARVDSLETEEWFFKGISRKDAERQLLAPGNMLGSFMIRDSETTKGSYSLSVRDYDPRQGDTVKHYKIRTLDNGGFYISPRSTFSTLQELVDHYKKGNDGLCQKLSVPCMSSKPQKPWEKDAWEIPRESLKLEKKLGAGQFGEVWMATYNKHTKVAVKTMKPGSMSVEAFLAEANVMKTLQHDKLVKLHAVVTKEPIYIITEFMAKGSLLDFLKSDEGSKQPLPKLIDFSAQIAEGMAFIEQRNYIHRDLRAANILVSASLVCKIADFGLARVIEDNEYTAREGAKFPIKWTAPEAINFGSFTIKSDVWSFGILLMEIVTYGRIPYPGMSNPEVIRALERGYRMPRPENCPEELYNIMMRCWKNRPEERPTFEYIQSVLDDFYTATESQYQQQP

[10] = target: Serine/threonine-protein kinase Nek3 (Homo sapiens, UniProt P51956); test: Inhibition of NEK3 (unknown origin)
Sequence of Serine/threonine-protein kinase Nek3 (P51956 whole entry): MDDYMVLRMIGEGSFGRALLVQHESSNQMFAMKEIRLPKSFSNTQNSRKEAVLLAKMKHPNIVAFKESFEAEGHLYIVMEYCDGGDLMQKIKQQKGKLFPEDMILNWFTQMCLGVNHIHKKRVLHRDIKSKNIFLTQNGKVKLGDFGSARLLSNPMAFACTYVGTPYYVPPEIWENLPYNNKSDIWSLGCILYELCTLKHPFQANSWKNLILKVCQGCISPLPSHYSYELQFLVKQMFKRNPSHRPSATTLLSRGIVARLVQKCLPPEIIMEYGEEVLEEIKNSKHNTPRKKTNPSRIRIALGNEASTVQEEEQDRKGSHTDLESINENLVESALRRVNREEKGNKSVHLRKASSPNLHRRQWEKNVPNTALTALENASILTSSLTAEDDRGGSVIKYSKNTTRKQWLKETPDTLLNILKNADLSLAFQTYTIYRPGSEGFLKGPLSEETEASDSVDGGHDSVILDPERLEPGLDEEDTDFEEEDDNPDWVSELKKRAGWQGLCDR

Focal adhesion kinase 1 = Focal adhesion kinase 1 (Homo sapiens, UniProt Q05397); test: Inhibition of FAK (unknown origin)
[11] = target: Calcium/calmodulin-dependent protein kinase type II subunit alpha (Homo sapiens, UniProt Q9UQM7); test: Inhibition of CamK2a (unknown origin)
DU-145 = test: Antitumor activity against human DU-145 cells harboring KRAS G12V/LKB1 K178/TP53 P223L/V274F/CDKN2A/MLH1/SMARCA4/ NF1 P2472H/RB1K715 mutant xenografted in mouse assessed as tumor growth inhibition at 10 mg/kg, po; assay type: functional; conditions: read-out: TGI; outline: as §1
[12] = target: Dual specificity mitogen-activated protein kinase kinase 7 (Homo sapiens, UniProt O14733); test: Inhibition of MKK7beta (unknown origin)
Sequence of Dual specificity mitogen-activated protein kinase kinase 7 (O14733 whole entry): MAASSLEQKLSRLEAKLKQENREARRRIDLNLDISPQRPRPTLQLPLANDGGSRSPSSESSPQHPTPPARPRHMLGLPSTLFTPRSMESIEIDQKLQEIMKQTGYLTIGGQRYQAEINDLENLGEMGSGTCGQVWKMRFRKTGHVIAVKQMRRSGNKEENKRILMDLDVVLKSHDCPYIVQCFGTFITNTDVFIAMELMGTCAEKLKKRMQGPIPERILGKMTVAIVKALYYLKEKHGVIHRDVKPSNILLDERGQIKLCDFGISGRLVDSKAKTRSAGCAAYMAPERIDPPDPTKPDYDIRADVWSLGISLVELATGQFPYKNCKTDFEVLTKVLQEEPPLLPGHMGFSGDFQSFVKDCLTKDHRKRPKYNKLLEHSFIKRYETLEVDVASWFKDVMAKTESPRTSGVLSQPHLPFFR

888-mel [13] = test: Inhibition of AKT phosphorylation in human 888-mel cells incubated for 24 hrs in presence of 4-(2-(1H-indazol-4-yl)-6-((4-(methylsulfonyl)piperazin-1-yl)methyl)thieno[3,2-d]pyrimidin-4-yl)morpholine by immunoblotting analysis; assay type: cell-based
Ephrin type-A receptor 4 = Ephrin type-A receptor 4 (Homo sapiens, UniProt P54764); test: Inhibition of EphA4 (unknown origin)
[14] = target: Ribosomal protein S6 kinase alpha-5 (Homo sapiens, UniProt O75582); test: Inhibition of MSK1 (unknown origin)
Sequence of Ribosomal protein S6 kinase alpha-5 (O75582 whole entry): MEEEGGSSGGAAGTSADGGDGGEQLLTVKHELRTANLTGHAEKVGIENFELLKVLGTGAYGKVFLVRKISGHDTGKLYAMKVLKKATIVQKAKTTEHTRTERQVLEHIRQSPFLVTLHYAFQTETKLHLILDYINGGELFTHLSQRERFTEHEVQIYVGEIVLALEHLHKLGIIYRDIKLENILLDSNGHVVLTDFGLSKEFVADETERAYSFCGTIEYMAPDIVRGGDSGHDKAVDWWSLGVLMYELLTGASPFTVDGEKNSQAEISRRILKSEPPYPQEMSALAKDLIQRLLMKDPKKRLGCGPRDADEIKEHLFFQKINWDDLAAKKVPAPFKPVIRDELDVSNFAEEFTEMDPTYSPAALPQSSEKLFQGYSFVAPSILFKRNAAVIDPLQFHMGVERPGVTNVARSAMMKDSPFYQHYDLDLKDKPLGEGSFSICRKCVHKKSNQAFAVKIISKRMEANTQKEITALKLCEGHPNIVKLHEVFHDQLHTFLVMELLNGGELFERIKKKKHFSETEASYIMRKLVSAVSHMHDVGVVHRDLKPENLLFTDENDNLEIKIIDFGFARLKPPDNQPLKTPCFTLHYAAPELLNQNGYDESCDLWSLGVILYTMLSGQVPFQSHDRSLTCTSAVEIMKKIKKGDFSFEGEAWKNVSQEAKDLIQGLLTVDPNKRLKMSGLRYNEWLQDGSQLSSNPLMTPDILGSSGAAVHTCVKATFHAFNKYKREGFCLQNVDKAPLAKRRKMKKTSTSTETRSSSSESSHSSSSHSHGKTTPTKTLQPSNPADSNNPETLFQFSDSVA

888-mel [15] = test: Inhibition of S6 phosphorylation in human 888-mel cells preincubated with compound for 24 hrs followed by compound washout and measured after 2 hrs in presence of 4-(2-(1H-indazol-4-yl)-6-((4-(methylsulfonyl)piperazin-1-yl)methyl)thieno[3,2-d]pyrimidin-4-yl)morpholine by immunoblotting analysis; assay type: cell-based
FaDu = test: Antitumor activity against human FaDu cells harboring SMAD4 del/TP53 R248L/CDKN2A mutant xenografted in mouse assessed as tumor growth inhibition at 2.5 mg/kg, po; assay type: functional; conditions: read-out: TGI; outline: as §1
[16] = Antitumor activity against human A2058-X1 cells harboring BRAF V600E/PTEN L112Q/V175/TP53 V274F mutant xenografted in mouse assessed as tumor growth inhibition at 5 mg/kg, po; assay type: functional; conditions: A2058-X1, read-out: TGI; outline: as §1
MIA PaCa-2 = test: Antitumor activity against human MIA PaCa-2 cells harboring KRAS G12C/NOTCH1 L2458V mutant xenografted in mouse assessed as tumor growth inhibition at 5 mg/kg, po; assay type: functional; conditions: read-out: TGI
Outline: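 Human tumor xenografts in mice were dosed orally at the indicated mg/kg. Tumor volume was measured with calipers as (L×W×W)/2. %TGI = 100 × [1 − (AUC treatment/d)/(AUC vehicle/d)], using the area under the fitted tumor-growth curve per day for each dose group relative to vehicle.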

A2058 [17] = test: Antitumor activity against human A2058 cells xenografted in mouse assessed as effect on S6 phosphorylation at 5 mg/kg, po administered daily for 4 days and measured after 8 hrs; assay type: functional, organism-based; conditions: time 104.0 hrs
Angiopoietin-1 receptor = Angiopoietin-1 receptor (Homo sapiens, UniProt Q02763); test: Inhibition of Tie-2 (unknown origin)

- IC50 [3]: > 10 µM
- IC50 [5]: > 10 µM
- IC50 [6]: > 10 µM
- IC50 [7]: > 10 µM
- IC50 [9]: > 10 µM
- IC50 [10]: > 10 µM
- IC50 (Focal adhesion kinase 1): > 10 µM
- IC50 [11]: > 10 µM
- IC50 [12]: > 10 µM
- IC50 (Ephrin type-A receptor 4): > 10 µM
- IC50 [14]: > 10 µM
- IC50 (Angiopoietin-1 receptor): > 10 µM
Structure (SMILES): O=C(c1ccc(F)c(F)c1Nc1ccc(I)cc1F)N1CC(O)([C@@H]2CCCCN2)C1 [COBIMETINIB]
- Activity (A2058 [1]): Active
- inhibition in vivo at 20 mg/kg (A2058 [2]): 83%
- inhibition in vivo at 20 mg/kg (NCI-H2122): 61%
- inhibition in vivo at 10 mg/kg (LoVo): 98%
- Activity [4]: 75%
- inhibition in vivo at 5 mg/kg (A2058 [8]): 12.7%
- inhibition in vivo at 10 mg/kg (DU-145): 77%
- inhibition (888-mel [13]): Active
- inhibition (888-mel [15]): Active
- inhibition in vivo at 2.5 mg/kg (FaDu): 4%
- inhibition in vivo at 5 mg/kg [16]: 45%
- inhibition in vivo at 5 mg/kg (MIA PaCa-2): 6%
- Activity (A2058 [17]): Active
